Published values collected from several papers.
Lines come from different studies, so protocols differ.
Target: Rho-associated protein kinase 1 (ROCK1, Homo sapiens, UniProt Q13464)

CCCOc1ccc(OC)c(F)c1C(=O)c1ccc(C(=O)N[C@@H]2CNC[C@H]2NC(=O)c2ccc3[nH]ncc3c2)cc1 — remaining activity (enzyme activity, inhibitor; 10 µM): 8%
CCCS(=O)(=O)Nc1ccc(F)c(C(=O)c2c[nH]c3ncc(-c4ccc(Cl)cc4)cc23)c1F — inhibition (enzyme activity, inhibitor; 1 µM): < 10%
Cc1ccc(C(=O)Nc2ccc(CN3CCN(C)CC3)c(C(F)(F)F)c2)cc1C#Cc1cnc2cccnn12 — remaining activity (enzyme activity, inhibitor; 23.5 nM): 79%
c1ccc(CNc2nc(N3CCOc4ccccc43)nc3c2CCCC3)cc1 — inhibition (target engagement in cells, inhibitor, chemoproteomics; 20 mM): 3.9%
CC(C)(C)c1nc2c(s1)c1nc(N)ncc1c1ccc(NS(=O)(=O)c3c(F)cccc3F)c(F)c12 — remaining activity (enzyme activity, inhibitor, radiometric; 1 µM): 98%
C[C@@H](c1cccc(C#N)c1)n1cc(Cl)cc(C(N)=O)c1=N — remaining binding (cell-free assay, competition with immobilised ligand; 1 µM): 71%
C[S+]([O-])c1ccc(-c2nc(-c3ccncc3)c(-c3ccc(F)cc3)[nH]2)cc1 (stereo not drawn) — remaining signal (cell-free assay; 0.5 µM): 102%
C=CC(=O)Nc1cc(Nc2nccc(Nc3cc(Cl)c(F)cc3C(C)(C)O)n2)c(OC)cc1N1CC[C@@H](N(C)C)C1 — inhibition (enzyme activity, inhibitor; 1 µM): 0%
CN(C)C1CCN(CC#Cc2nn(C3CCCC3)c3nc(NCc4ccccc4)ncc23)C1 (stereo not drawn) — inhibition (enzyme activity, inhibitor, FRET; 0.1 µM): -5%
Cc1nc(N2CC[C@@H](O)C2)ncc1-c1cc(C(F)(F)F)cc2[nH]ncc12 — remaining binding (binding, competition with immobilised ligand; 1 µM): 91%
COc1cccc2c(NCc3ccccc3)nc(-n3c(N)nc4ccccc43)nc12 — inhibition (target engagement in cells, inhibitor, chemoproteomics; 20 mM): 2.2%
Cc1ccc(NC(=O)c2ccc(C)c(C(F)(F)F)c2)cc1C#Cc1nn(C2CCC(O)CC2)c2ncnc(N)c12 (stereo not drawn) — remaining signal (cell-free assay; 10 µM): 126%
O=C1Nc2ccc(Cl)cc2C1=Cc1cc(Cl)c(O)c(Cl)c1 — remaining signal (cell-free assay; 0.5 µM): 93.2%
CNC(=O)c1cc(Oc2ccc(NC(=O)Nc3ccc(Cl)c(C(F)(F)F)c3)cc2)ccn1 — inhibition (enzyme activity, inhibitor; 10 µM): 8%
O=c1nc(-c2ccccn2)sc2ccccc12 — remaining binding (binding, competition with immobilised ligand; 1 µM): 100%
C[C@@H](N)[C@H]1CC[C@H](C(=O)Nc2ccncc2)CC1 — remaining signal (cell-free assay; 0.5 µM): 31.5%
COc1cc(-c2cn(C3CCc4ccccc4N(CC(F)(F)F)C3=O)nn2)ccc1-n1ccc(C)n1 (stereo not drawn) — remaining binding (cell-free assay, competition with immobilised ligand; 1 µM): 100%
Cn1cncc1C1=CN(c2ncnc3[nH]cnc23)CCS1 — inhibition (enzyme activity, inhibitor, radiometric; 50 nM): 27%
c1ccc(N2CCN(Cc3nc4ccccc4[nH]3)CC2)nc1 — remaining binding (binding, competition with immobilised ligand; 1 µM): 100%
CSc1nc(C)c(-c2ccnc(Nc3ccc(N4CCOCC4)cc3)c2)[nH]1 — inhibition (enzyme activity, inhibitor; 10 µM): -4.2%
CC/C(=N\NC(=O)NCc1cccc(O)c1)c1ccc(O)c(C)c1O — inhibition (enzyme activity, inhibitor; 0.1 µM): 65.5%
Cc1ccc(Nc2nccc(N(C)c3ccc4c(C)n(C)nc4c3)n2)cc1S(N)(=O)=O — inhibition (enzyme activity, inhibitor; 10 µM): 18%
COc1cc2ncnc(Nc3ccc(Oc4ccccc4)cc3C)c2cc1OC — inhibition (enzyme activity, inhibitor; 1 µM): 1%
Cc1cc(NC(=O)c2cccc3cc(-c4cccc5[nH]nc(N)c45)ccc23)ccc1F — activity vs control (enzyme activity, inhibitor; 0.1 µM): 110%
C[C@@H]1CN(c2cc(-c3nn(C)c4ccc(OC5(C)CC5)cc34)ncn2)C[C@H](C)O1 — remaining binding (cell-free assay, competition with immobilised ligand; 1 µM): 100%
CCN(CC)c1ccc(C2=NNC(=O)CC2C)cc1[N+](=O)[O-] (stereo not drawn) — remaining activity (enzyme activity, inhibitor; 10 µM): 109%
CCS(=O)(=O)c1cc2cc(C[C@](O)(CC(C)(C)c3ccc(F)cc3C(N)=O)C(F)(F)F)[nH]c2cn1 — remaining binding (cell-free assay, competition with immobilised ligand; 1 µM): 84%
O=C(Nc1cnn(-c2csc(C(=O)NC3COC3)c2)c1)Nc1c(F)cccc1Cl — remaining activity (enzyme activity, inhibitor; 5 µM): 78.2%
CCN(CC)CCNC(=O)c1c(C)[nH]c(/C=C2\C(=O)Nc3ccc(F)cc32)c1C — inhibition (enzyme activity, inhibitor; 0.3 µM): 6%
COc1ccc2c(c1)O[C@@H](c1ccc(OC)c(OC)c1)C[C@H]2NC(=O)C1(c2ccc3c(c2)OC(F)(F)O3)CC1 — remaining binding (cell-free assay, competition with immobilised ligand; 1 µM): 89%
